This note sets out measurements from ChEMBL document CHEMBL3853281, “Pregnane-10,2-carbolactones from a Hawaiian Marine Sponge in the Genus Myrmekioderma” (J Nat Prod, 2016).

Data set [1] has as its target T1, Nuclear receptor subfamily 1 group I member 2 (Homo sapiens, UniProt O75469).
T1 sequence (O75469 whole entry): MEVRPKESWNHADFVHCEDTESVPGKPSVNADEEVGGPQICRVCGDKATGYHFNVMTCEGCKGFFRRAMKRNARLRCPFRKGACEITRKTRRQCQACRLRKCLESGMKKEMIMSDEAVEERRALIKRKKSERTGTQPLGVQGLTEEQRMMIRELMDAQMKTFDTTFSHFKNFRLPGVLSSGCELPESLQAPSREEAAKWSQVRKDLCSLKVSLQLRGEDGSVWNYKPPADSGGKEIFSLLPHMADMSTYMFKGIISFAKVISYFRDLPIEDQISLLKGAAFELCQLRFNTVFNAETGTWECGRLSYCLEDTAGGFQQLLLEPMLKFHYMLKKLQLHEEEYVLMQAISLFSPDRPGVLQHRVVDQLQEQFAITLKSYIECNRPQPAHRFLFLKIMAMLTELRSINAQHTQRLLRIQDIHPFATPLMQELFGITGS
In words: Activation of human PXR expressed in human DPX2 cells assessed as induction of CYP3A4 gene expression at 40 uM measured after 24 hrs by luciferase reporter gene assay relative to rifampicin. It is filed as cell-based. The conditions noted are these: dpx2, 24 h. An outline of the steps:
(§1)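 PXR reporter run in stable DPX2 cells expressing human PXR with a luciferase reporter linked to two human CYP3A4 promoters. Compound (six concentrations, duplicate wells) was added 24 h after seeding, with a further 24 h incubation. Viability was read first, then luciferase in the same wells. Rifampicin was the reference at seven concentrations; activation is given as % of rifampicin response, with rifampicin at 10 μM.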
For orientation: In a reporter assay the amount or activity of a reporter protein is the signal.

In data set [2] the target is T2, PXR (NR1I2); CYP3A4 gene expression (Homo sapiens, UniProt O75469).
T2 sequence (O75469 whole entry): T1 sequence (O75469 whole entry)
As to the kind of experiment: Activation of human PXR expressed in human DPX2 cells assessed as induction of CYP3A4 gene expression at 0.4 uM measured after 24 hrs by luciferase reporter gene assay relative to control. It is filed as cell-based. The following applies: DPX2 cells expressing human PXR, read-out: FC. A digest of the protocol:
(§2)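 DPX2 cells stably carrying human PXR (NR1I2) and a luciferase reporter under two human CYP3A4 promoters. Cells were seeded, treated 24 h later with six compound concentrations in duplicate wells, then incubated 24 h more. Viable cells were counted by a fluorescent cytotoxicity read in the same wells, then luciferase (ONE-Glo) was read. Fold activation is relative to DMSO vehicle-treated cells.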

The target of data set [3] is T1, Nuclear receptor subfamily 1 group I member 2. As to the kind of experiment: Activation of human PXR expressed in human DPX2 cells assessed as induction of CYP3A4 gene expression at 0.4 uM measured after 24 hrs by luciferase reporter gene assay relative to rifampicin. The data set is classed as cell-based. The following applies: dpx2, 24 h. An outline of the steps: as §1

The target is the same in data set [4]. As to the kind of experiment: Activation of human PXR expressed in human DPX2 cells assessed as induction of CYP3A4 gene expression at 4 uM measured after 24 hrs by luciferase reporter gene assay relative to rifampicin. It is filed as cell-based. The following applies: dpx2, 24 h. A digest of the protocol: as §1
Data set [5] addresses T2, PXR (NR1I2); CYP3A4 gene expression. As to the kind of experiment: Activation of human PXR expressed in human DPX2 cells assessed as induction of CYP3A4 gene expression at 0.1 uM measured after 24 hrs by luciferase reporter gene assay relative to control. The data set is classed as cell-based. The following applies: DPX2 cells expressing human PXR, read-out: FC. A digest of the protocol:
as §2

For data set [6], the target named is T1, Nuclear receptor subfamily 1 group I member 2. In words: Activation of human PXR expressed in human DPX2 cells assessed as induction of CYP3A4 gene expression at 1 uM measured after 24 hrs by luciferase reporter gene assay relative to rifampicin. The conditions noted are these: dpx2, 24 h. It is filed as cell-based. A digest of the protocol: as §1
For data set [7], the target named is T2, PXR (NR1I2); CYP3A4 gene expression. In words: Activation of human PXR expressed in human DPX2 cells assessed as induction of CYP3A4 gene expression at 1 uM measured after 24 hrs by luciferase reporter gene assay relative to control. The data set is classed as cell-based. The following applies: DPX2 cells expressing human PXR, read-out: FC. An outline of the steps: as §2

The target is the same in data set [8]. As to the kind of experiment: Activation of human PXR expressed in human DPX2 cells assessed as induction of CYP3A4 gene expression at 10 uM measured after 24 hrs by luciferase reporter gene assay relative to control. It is filed as cell-based. The conditions noted are these: DPX2 cells expressing human PXR, read-out: FC. An outline of the steps:
as §2

For data set [9], the target named is T1, Nuclear receptor subfamily 1 group I member 2. In words: Activation of human PXR expressed in human DPX2 cells assessed as induction of CYP3A4 gene expression at 0.1 uM measured after 24 hrs by luciferase reporter gene assay relative to rifampicin. The data set is classed as cell-based. The conditions noted are these: dpx2, 24 h. An outline of the steps:
as §1

In data set [10] the target is T2, PXR (NR1I2); CYP3A4 gene expression. As to the kind of experiment: Activation of human PXR expressed in human DPX2 cells assessed as induction of CYP3A4 gene expression at 40 uM measured after 24 hrs by luciferase reporter gene assay relative to control. The data set is classed as cell-based. The following applies: DPX2 cells expressing human PXR, read-out: FC. An outline of the steps:
as §2

Data set [11] has the same target. In words: Activation of human PXR expressed in human DPX2 cells assessed as induction of CYP3A4 gene expression at 4 uM measured after 24 hrs by luciferase reporter gene assay relative to control. It is filed as cell-based. The conditions noted are these: DPX2 cells expressing human PXR, read-out: FC. A digest of the protocol: as §2
Data set [12] addresses T1, Nuclear receptor subfamily 1 group I member 2. As to the kind of experiment: Activation of human PXR expressed in human DPX2 cells assessed as induction of CYP3A4 gene expression at 10 uM measured after 24 hrs by luciferase reporter gene assay relative to rifampicin. The data set is classed as cell-based. The conditions noted are these: dpx2, 24 h. A digest of the protocol:
as §1

Data set [13] deals with Beta-secretase 1 (Homo sapiens, UniProt P56817). In words: Inhibition of BACE1 (unknown origin) assessed as cleavage of amyloid precursor protein by beta-galactosidase enzyme complementation assay.

Structures are written as SMILES.

Beta-secretase 1, sequence (P56817 whole entry): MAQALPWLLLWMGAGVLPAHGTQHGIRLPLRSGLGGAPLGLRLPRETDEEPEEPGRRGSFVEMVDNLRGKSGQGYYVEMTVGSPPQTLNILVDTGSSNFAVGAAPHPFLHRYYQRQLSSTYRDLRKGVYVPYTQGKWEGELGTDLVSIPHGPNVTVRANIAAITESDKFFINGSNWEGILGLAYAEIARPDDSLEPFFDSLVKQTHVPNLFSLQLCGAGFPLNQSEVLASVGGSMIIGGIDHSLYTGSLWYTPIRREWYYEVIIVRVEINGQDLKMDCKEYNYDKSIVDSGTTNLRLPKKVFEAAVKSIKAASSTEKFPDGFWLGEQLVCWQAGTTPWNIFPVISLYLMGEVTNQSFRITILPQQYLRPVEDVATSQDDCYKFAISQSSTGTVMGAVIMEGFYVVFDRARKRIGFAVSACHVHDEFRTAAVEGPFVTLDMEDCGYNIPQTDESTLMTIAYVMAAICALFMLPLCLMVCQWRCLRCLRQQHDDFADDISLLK

As for `C/C=C1\CC[C@H]2[C@@H]3CC=C4[C@@H](O)[C@@H](O)[C@@H]5C[C@]4(C(=O)O5)[C@H]3CC[C@]12C`, the Activity stood at 28% in data set [1]; 4% in data set [3]; 2% in data set [4]; 2% in [6]; 3% in [9]; 6% in [12]. Further, the fold induction at 24 h, 0.4 µM in [2] is 1.4. Moreover, the fold induction at 24 h, 0.1 µM in data set [5] amounted to 1.3. The fold induction at 24 h, 1 µM in [7] was found to be 1.2. The fold induction at 24 h, 10 µM in data set [8] was found to be 1.6. In addition, the fold induction at 24 h, 40 µM in [10] was found to be 3.7. In [11], the fold induction at 24 h, 4 µM is 1.2.
The IC50 is the concentration at which inhibition is half-maximal. Turning to `CC[C@]1(C)CCC2=C1CC[C@H]1[C@H]2C[C@@H](Cl)C2=C[C@@H](O)[C@@H]3C[C@@]21C(=O)O3`, the IC50 in data set [13] came to 82 µM.
